Measured values: ChEMBL document CHEMBL3112469, “Substituted 2-phenylimidazopyridines: a new class of drug leads for human African trypanosomiasis” (J Med Chem, 2014)

How the values were obtained:
[1] = tested on: Trypanosoma brucei brucei; test: Antiparasitic activity against Trypanosoma brucei brucei BF427 assessed as growth inhibition by Alamar Blue assay; assay type: functional, organism-based
How it was run: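 Bloodstream-form T. brucei brucei BF427 grown with serial compound dilutions, each tested in triplicate. Growth quantified with AlamarBlue. Pentamidine isothionate included in every assay as positive control.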

L6 = test: Cytotoxicity against rat L6 cells after 48 hrs by Alamar Blue assay; assay type: cell-based; conditions: l6, 48 h
[2] = Cytotoxicity against human CRL8155 cells after 48 hrs by Alamar Blue assay; assay type: cell-based; conditions: crl8155, 48 h
HepG2 = test: Cytotoxicity against human HepG2 cells after 48 hrs by Alamar Blue assay; assay type: cell-based; conditions: hepg2, 48 h

Row | SMILES | EC50 [1] [µM] | CC50 (L6) [µM] | CC50 [2] [µM] | CC50 (HepG2) [µM]
1 | O=C(Nc1ccc(Cl)c(-c2nc3ccccc3o2)c1)C1CCCCC1 | > 20 |  |  | 
2 | O=C(Nc1ccc(Cl)c(-c2nc3ncccc3o2)c1)N1CCCCC1 | 1.9 |  |  | 
3 | O=C(Nc1ccc(F)c(C(=O)Nc2ccc(Cl)cn2)c1)c1ccco1 | 7 |  |  | 
4 | CC(C)NC(=O)Nc1ccc(Cl)c(-c2nc3ncccc3o2)c1 | 1 | > 50 |  | 
5 | O=C(Nc1ccc(F)c(-c2nc3cc(-c4cccc(OC(F)(F)F)c4)cnc3[nH]2)c1)N1CCCC1 | 0.03 |  | 11 | > 50
6 | O=C(Nc1ccc(F)c(-c2nc3ncc(-c4ccc(-c5ccccc5)cc4)cc3o2)c1)c1ccco1 | 0.42 | > 50 |  | 
7 | O=C(Nc1ccc(F)c(-c2nc3cc(-c4ccsc4)cnc3[nH]2)c1)N1CCCC1 | 0.002 |  | 6 | > 50
8 | Fc1ccc(NCc2ccccc2)cc1-c1nc2ncccc2o1 | > 20 |  |  | 
9 | O=S(=O)(Nc1ccc(Cl)c(-c2nc3ncccc3o2)c1)c1ccccc1 | > 20 | > 50 |  | 
10 | O=C(Nc1ccc(F)c(-c2nc3cc(-c4ccccc4Cl)cnc3[nH]2)c1)N1CCCC1 | 0.005 |  |  | 
11 | O=C(Nc1ccc(F)c(-c2nc3cc(Cl)cnc3[nH]2)c1)c1ccco1 | 0.07 | > 50 | 1.7 | > 50
12 | O=C(Nc1ccc(F)c(-c2nc3cc(-c4cncc(N5CCCC5)c4)cnc3[nH]2)c1)N1CCCC1 | 0.02 |  | 8 | > 50
13 | COc1cc([C@@H]2c3cc4c(cc3[C@H](O)[C@H]3COC(=O)[C@H]23)OCO4)cc(OC)c1OC [PODOFILOX] |  | 0.014 |  | 
14 | COc1ccccc1-c1cnc2[nH]c(-c3cc(NC(=O)N4CCCC4)ccc3F)nc2c1 | 0.005 |  | 13 | > 50
15 | Fc1ccc(NC(=S)c2ccco2)cc1-c1nc2ncccc2o1 | 0.41 | > 50 |  | 
16 | N#Cc1cnc2nc(-c3cc(NC(=O)c4ccco4)ccc3F)oc2c1 | 0.38 | > 50 |  | 
17 | COc1cccc(-c2cnc3[nH]c(-c4cc(NC(=O)N5CCCC5)ccc4F)nc3c2)c1 | 0.01 |  | 3.6 | 35
18 | CC(=O)c1cccc(-c2cnc3[nH]c(-c4cc(NC(=O)N5CCCC5)ccc4F)nc3c2)c1 | 0.003 |  |  | 
19 | Cc1ccc(C(=O)Nc2ccc(F)c(-c3nc4ncccc4o3)c2)o1 | 0.2 | > 50 |  | 
20 | O=C(Nc1ccc(F)c(-c2nc3ncccc3o2)c1)c1cc2ccccc2o1 | > 10 | > 50 |  | 
21 | O=C(Nc1ccc(F)c(-c2nc3ncccc3o2)c1)c1ccoc1 | 0.15 | > 50 |  | 

Row | SMILES | EC50 [1] [µM] | CC50 (L6) [µM] | CC50 [2] [µM] | CC50 (HepG2) [µM]
22 | Cc1ccc(NC(=O)c2ccco2)cc1-c1nc2ncccc2o1 | 0.43 | > 50 |  | 
23 | O=C(Nc1ccc(-c2ccc(F)c(F)c2)c(-c2nc3ncccc3o2)c1)c1ccco1 | > 50 | > 50 |  | 
24 | O=C(Nc1ccc(F)c(-c2nc3cc(-c4cncnc4)cnc3[nH]2)c1)N1CCCC1 | 0.03 |  | 12 | > 50
25 | O=C(Nc1ccc(Cl)c(-c2nc3ccccc3o2)c1)c1ccco1 | > 20 |  |  | 
26 | O=C(Nc1ccc(F)c(-c2nc3cc(-c4cccs4)cnc3[nH]2)c1)N1CCCC1 | 0.004 |  | 9 | 
27 | Cc1ccoc1C(=O)Nc1ccc(F)c(-c2nc3ncccc3o2)c1 | 0.1 | > 50 |  | 
28 | N=C(N)c1ccc(OCCCCCOc2ccc(C(=N)N)cc2)cc1 [PENTAMIDINE] | 0.00174 |  |  | 
29 | Cc1cncc(-c2cnc3[nH]c(-c4cc(NC(=O)N5CCCC5)ccc4F)nc3c2)c1 | 0.01 |  | > 50 | > 50
30 | O=C(Nc1ccc(F)c(-c2nc3ncccc3o2)c1)c1ccco1 | 0.12 | > 50 |  | 
31 | Nc1ccc(Cl)c(-c2nc3ncccc3o2)c1 | > 20 |  |  | 
32 | N#Cc1ccc(NC(=O)c2ccco2)cc1-c1nc2ncccc2o1 | 0.4 | > 50 |  | 
33 | O=C(Nc1ccccc1)Nc1ccc(Cl)c(-c2nc3ncccc3o2)c1 | 12 | > 50 |  | 
34 | O=C(Nc1ccc(Cl)c(-c2nc3ncccc3o2)c1)c1cccs1 | 1.5 | > 50 |  | 
35 | COc1ccc(NC(=O)c2ccco2)cc1-c1nc2ncccc2o1 | > 10 | > 50 |  | 
36 | O=C(Nc1ccc(F)c(-c2nc3cc(-c4cccnc4)cnc3[nH]2)c1)N1CCCC1 | 0.005 |  | 14 | > 50
37 | O=C(Nc1ccc(F)c(-c2nc3ncc(Br)cc3o2)c1)c1ccco1 | 0.23 | > 50 |  | 
38 | CNC(=O)Nc1ccc(F)c(-c2nc3ncccc3o2)c1 | 3.8 | > 50 |  | 
39 | Cc1ccccc1C(=O)Nc1ccc(Cl)c(-c2nc3ccccc3o2)c1 | > 20 |  |  | 
40 | O=C(Nc1ccc(-c2ccncc2)c(-c2nc3ncccc3o2)c1)c1ccco1 | > 20 |  |  | 
41 | COc1ncc(-c2cnc3[nH]c(-c4cc(NC(=O)N5CCCC5)ccc4F)nc3c2)cn1 | 0.06 |  | 3.9 | 9.8
42 | O=C(Nc1ccc(Cl)c(-c2nc3ncccc3o2)c1)N1CCCC1 | 0.09 |  | > 50 | > 50

Row | SMILES | EC50 [1] [µM] | CC50 (L6) [µM] | CC50 [2] [µM] | CC50 (HepG2) [µM]
43 | Cc1cccc(C(=O)Nc2ccc(Cl)c(-c3nc4ccccc4o3)c2)c1 | > 20 |  |  | 
44 | CC(=O)Nc1ccc(F)c(-c2nc3ncccc3o2)c1 | > 20 | > 50 |  | 
45 | O=C(Nc1ccc(F)c(-c2nc3cccnc3[nH]2)c1)c1ccco1 | 0.2 |  |  | 
46 | O=C(Nc1ccc(Cl)c(-c2nc3ncccc3o2)c1)c1ccccc1 | 7.1 | > 50 |  | 
47 | O=C(Nc1ccc(F)c(-c2nc3ncccc3o2)c1)c1cnccn1 | 0.9 | > 50 |  | 
48 | O=C(Nc1ccc(F)c(-c2nc3cnccc3o2)c1)c1ccco1 | > 20 |  |  | 
49 | O=C(Nc1ccc(F)c(-c2nc3ncc(-c4cccc(Cl)c4)cc3o2)c1)c1ccco1 | 0.05 | > 50 |  | 
50 | O=C(Nc1ccc(F)c(-c2nc3cc(F)cnc3[nH]2)c1)c1ccco1 | 0.2 |  |  | 
51 | O=C(Nc1ccc(Cl)c(-c2nc3ccccc3o2)c1)c1ccccc1 | > 20 |  |  | 
52 | Fc1ccc(N(Cc2ccccc2)Cc2ccccc2)cc1-c1nc2ncccc2o1 | 1.1 | > 50 |  | 
53 | O=C(Nc1ccc(F)c(-c2nc3cc(-c4ccnc(Cl)c4)cnc3[nH]2)c1)N1CCCC1 | 0.004 |  | > 50 | > 50
54 | O=C(Nc1ccc(Cl)c(-c2nc3ccccc3o2)c1)c1ccccc1F | > 20 |  |  | 
55 | O=C(Nc1ccc(F)c(-c2nc3cc(-c4ccc(Cl)nc4)cnc3[nH]2)c1)N1CCCC1 | 0.01 |  | 3.8 | > 50
56 | O=C(Nc1ccc(F)c(-c2nc3ncccc3o2)c1)c1cccnc1 | 7 | > 50 |  | 
57 | Cc1cccc(-c2cnc3[nH]c(-c4cc(NC(=O)N5CCCC5)ccc4F)nc3c2)c1 | 0.002 |  | 5 | 10
58 | CC(=O)N(C(=O)c1ccco1)c1ccc(F)c(-c2nc3ncccc3o2)c1 | 0.5 |  |  | 
59 | COc1ccc(-c2cnc3nc(-c4cc(NC(=O)c5ccco5)ccc4F)oc3c2)cc1 | 0.17 |  |  | 
60 | O=C(Nc1ccc(F)c(-c2nc3cc(Cl)cnc3[nH]2)c1)N1CCCC1 | 0.05 | 15 | > 50 | > 50
61 | CN1CCN(C(=O)c2cc(NC(=O)c3ccco3)ccc2Cl)CC1 | > 20 |  |  | 
62 | CN(C)C(=O)Nc1ccc(Cl)c(-c2nc3ncccc3o2)c1 | 0.4 | > 50 |  | 
63 | CN(C(=O)c1ccco1)c1ccc(F)c(-c2nc3ncccc3o2)c1 | > 10 | > 50 |  | 

Row | SMILES | EC50 [1] [µM] | CC50 (L6) [µM] | CC50 [2] [µM] | CC50 (HepG2) [µM]
64 | Cc1cc(-c2cnc3[nH]c(-c4cc(NC(=O)N5CCCC5)ccc4F)nc3c2)ccc1F | 0.02 |  | > 50 | 
65 | O=C(Nc1ccc(F)c(-c2nc3ncccc3o2)c1)C1CCCO1 (centres undefined) | > 10 |  |  | 
66 | O=C(Nc1ccc(F)c(CNc2ccc(Cl)cn2)c1)c1ccco1 | > 10 |  |  | 
67 | O=C(c1ccco1)N(C(=O)c1ccco1)c1ccc(F)c(-c2nc3ncccc3o2)c1 | 0.12 | > 50 | > 50 | > 50
68 | O=C(Nc1ccc(F)c(-c2nc3ccc(Cl)nc3[nH]2)c1)c1ccco1 | 10 |  |  | 
69 | O=C(Nc1ccc(F)c(-c2nc3cc(-c4cccc(Cl)c4)cnc3[nH]2)c1)N1CCCC1 | 0.002 |  | 2.8 | > 50
70 | O=C(Nc1ccc(F)c(-c2nc3cc(-c4cnc(Cl)nc4)cnc3[nH]2)c1)N1CCCC1 | 0.04 | 14.3 |  | 
71 | O=C(Nc1ccc(Cl)c(C(=O)N2CCOCC2)c1)c1ccco1 | > 20 |  |  | 
72 | O=C(Nc1ccc(F)c(-c2nc3ncccc3o2)c1)c1cnco1 | 1.9 | > 50 |  | 
73 | Cn1cncc1C(=O)Nc1ccc(F)c(-c2nc3ncccc3o2)c1 | > 20 | > 50 |  | 
74 | O=C(Nc1ccc(Cl)c(C(=O)N2CCNCC2)c1)c1ccco1 | > 20 |  |  | 
75 | O=C(Nc1ccc(F)c(-c2nc3c(Cl)ccnc3[nH]2)c1)c1ccco1 | 0.12 |  |  | 
76 | O=C(Nc1ccc(F)c(-c2nc3cc(-c4cncc(Cl)c4)cnc3[nH]2)c1)N1CCCC1 | 0.005 |  | 38 | > 50
77 | Nc1cccc(-c2cnc3[nH]c(-c4cc(NC(=O)N5CCCC5)ccc4F)nc3c2)c1 | 0.01 |  | 5 | 40
78 | CCN(CC)CCCC(C)Nc1c2ccc(Cl)cc2nc2ccc(OC)cc12 (centres undefined) [QUINACRINE] |  |  | 3.92 | 9.78
79 | O=C(Nc1ccc(F)c(-c2nc3cc(-c4ccoc4)cnc3[nH]2)c1)N1CCCC1 | 0.004 |  | 25 | > 50
80 | COc1ccc(-c2cnc3[nH]c(-c4cc(NC(=O)N5CCCC5)ccc4F)nc3c2)cn1 | 0.005 |  | > 50 | > 50
81 | O=C(Nc1ccc(-c2ccc(F)cc2)c(-c2nc3ncccc3o2)c1)c1ccco1 | > 50 | > 50 |  | 
82 | O=C(Nc1ccc(Cl)c(-c2nc3ccccc3o2)c1)c1cccc(F)c1 | > 20 |  |  | 
83 | CS(=O)(=O)Nc1ccc(Cl)c(-c2nc3ncccc3o2)c1 | 6.1 | > 50 |  | 
84 | Cn1cccc1C(=O)Nc1ccc(F)c(-c2nc3ncccc3o2)c1 | 1.1 | > 50 |  | 
